From ChEMBL document CHEMBL1132421, “N-[2,2-dimethyl-3-(N-(4-cyanobenzoyl)amino)nonanoyl]-L-phenylalanine ethyl ester as a stable ester-type inhibitor of chymotrypsin-like serine proteases: structural requirements for potent inhibition of alpha-chymotrypsin” (J Med Chem, 1999)

Tests used:
Chymotrypsinogen A [1] = target: T1, Chymotrypsinogen A (Bos taurus, UniProt P00766); experiment: In vitro inhibition of bovine alpha chymotrypsin.
Summary of the method: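 Bovine pancreatic α-chymotrypsin (type I-S, 47 ng/mL) with N-succinyl-Ala-Ala-Pro-Phe-pNA (1.5 mM) in 50 mM HEPES pH 7.4 containing 0.1 mM NaCl, across a range of inhibitor concentrations. Incubated 120 min at 37 °C, then A405 read. IC50 taken from dose-inhibition curves, in triplicate. Chymostatin served as control.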

Serine protease 1 = target: T2, Serine protease 1 (Bos taurus, UniProt P00760); experiment: Compound was tested by chromogenic assay for the inhibition of serine proteases like Bovine trypsin
T2 sequence (P00760 whole entry): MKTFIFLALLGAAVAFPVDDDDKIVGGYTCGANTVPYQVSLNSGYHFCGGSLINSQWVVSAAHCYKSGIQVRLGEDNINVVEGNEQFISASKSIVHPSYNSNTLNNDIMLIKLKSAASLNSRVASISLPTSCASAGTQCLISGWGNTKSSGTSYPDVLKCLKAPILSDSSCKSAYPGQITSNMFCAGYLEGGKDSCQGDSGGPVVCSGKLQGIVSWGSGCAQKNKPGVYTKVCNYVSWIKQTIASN
Summary of the method: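 Trypsin (1 U/mL; named porcine pancreatic in the methods, bovine in the table footnote) with Bz-L-Arg-pNA (1 mM) in 50 mM HEPES pH 7.4 containing 0.1 mM NaCl, with varied inhibitor concentrations. Incubated 120 min at 37 °C, then A405 read. IC50 from dose-inhibition curves, with leupeptin as control.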

chymotrypsin = experiment: Percentage of intact compound after chymotrypsin cleavage at 37 degree C for 120 min; type: ADME; settings: read-out: Stability
Summary of the method: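 Inhibitor (5 mM stock, diluted 1:100 by volume) incubated with bovine α-chymotrypsin (625 ng/mL solution) for 120 min at 37 °C. Intact compound and cleaved free acid quantified by reverse-phase HPLC (50–75% acetonitrile in 0.1% TFA over 25 min). Result given as percent intact compound relative to the initial amount.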

Cathepsin G = target: T3, Cathepsin G (Homo sapiens, UniProt P08311); experiment: Compound was tested by chromogenic assay for the inhibition of serine proteases like Human cathepsin G
T3 sequence (P08311 whole entry): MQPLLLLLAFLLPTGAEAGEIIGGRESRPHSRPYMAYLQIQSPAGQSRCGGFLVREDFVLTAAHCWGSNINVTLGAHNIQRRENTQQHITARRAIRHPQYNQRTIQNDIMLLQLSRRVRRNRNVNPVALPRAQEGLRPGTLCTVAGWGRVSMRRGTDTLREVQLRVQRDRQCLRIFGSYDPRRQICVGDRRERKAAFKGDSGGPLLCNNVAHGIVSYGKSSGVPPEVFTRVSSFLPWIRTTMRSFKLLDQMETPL

[2] = target: Chymotrypsin-like elastase family member 1 (Sus scrofa, UniProt P00772); experiment: Compound was tested by chromogenic assay for the inhibition of serine proteases like Porcine Elastase
Chymotrypsin-like elastase family member 1, sequence (P00772 whole entry): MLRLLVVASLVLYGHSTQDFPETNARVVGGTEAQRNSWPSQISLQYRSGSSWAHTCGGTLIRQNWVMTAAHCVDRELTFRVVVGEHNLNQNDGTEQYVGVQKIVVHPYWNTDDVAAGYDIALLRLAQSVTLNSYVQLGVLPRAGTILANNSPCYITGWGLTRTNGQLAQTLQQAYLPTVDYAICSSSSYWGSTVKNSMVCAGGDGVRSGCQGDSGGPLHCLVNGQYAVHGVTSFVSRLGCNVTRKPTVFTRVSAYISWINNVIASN
Summary of the method: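 Purified porcine pancreatic elastase (type III) with chromogenic substrate N-succinyl-Ala-Ala-Ala-pNA in 50 mM HEPES, pH 7.4, with NaCl. Enzyme and substrate were mixed with a range of inhibitor concentrations and held at 37 °C for 120 min. Activity was read as absorbance at 405 nm. IC50 was taken from dose-inhibition curves, with elastatinal as the reference inhibitor.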

Chymotrypsinogen A [3] = target: T1, Chymotrypsinogen A; experiment: Compound was evaluated for inactivation of bovine alpha-Chymotrypsin Kinetic constant(Ki)
Chymase = target: T4, Chymase (Homo sapiens, UniProt P23946); experiment: Compound was tested by chromogenic assay for the inhibition of human Serine protease chymase
T4 sequence (P23946 whole entry): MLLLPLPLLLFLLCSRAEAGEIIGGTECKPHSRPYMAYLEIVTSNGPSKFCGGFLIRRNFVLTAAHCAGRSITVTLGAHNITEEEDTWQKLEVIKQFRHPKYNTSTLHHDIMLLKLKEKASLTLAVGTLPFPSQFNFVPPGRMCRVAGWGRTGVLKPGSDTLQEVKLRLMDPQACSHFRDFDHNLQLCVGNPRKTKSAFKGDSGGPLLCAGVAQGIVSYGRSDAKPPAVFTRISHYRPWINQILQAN

| Structure (SMILES) | IC50 (Chymotrypsinogen A [1]) | IC50 (Serine protease 1) | remaining at 2 h (chymotrypsin) | IC50 [2] | further results |
| --- | --- | --- | --- | --- | --- |
| CCCCCCCCCCCCC(NC(=O)c1ccc(C#N)cc1)C(C)(C)C(=O)N[C@@H](Cc1ccccc1)C(=O)OCC (stereo not given in full) | 4.2 µM | 220 µM |  |  |  |
| CC(C)(C(=O)OC(=O)C(C)(C)C(CCc1ccccc1)NC(=O)c1ccc(C#N)cc1)C(CCc1ccccc1)NC(=O)c1ccc(C#N)cc1 (stereo not given) | 0.0021 µM | 0.3 µM |  |  |  |
| CCCCCCCCCCC(NC(=O)c1ccc(C#N)cc1)C(C)(C)C(=O)N[C@@H](Cc1ccccc1)C(=O)OCC (stereo not given in full) |  |  | 16% |  |  |
| CCCCCCCCC(NC(=O)c1ccc(C#N)cc1)C(C)(C)C(=O)N[C@@H](Cc1ccccc1)C(=O)OCC (stereo not given in full) | 8.6 µM |  | 61% | 2.7 µM | IC50 (Cathepsin G): 6.6 µM |
| CCCCCCC(NC(=O)c1ccco1)C(C)(C)C(=O)N[C@@H](Cc1ccccc1)C(=O)OCC (stereo not given in full) | 12 µM |  |  |  |  |
| CCCC(NC(=O)c1ccc(C#N)cc1)C(C)(C)C(=O)N[C@@H](Cc1ccccc1)C(=O)OCC (stereo not given in full) |  |  | 11% |  |  |
| CCCCCCC(NC(=O)c1ccc(C#N)cc1)C(C)(C)C(=O)N[C@@H](Cc1ccccc1)C(=O)OCCC (stereo not given in full) | 0.23 µM | 17 µM | 97% | 0.27 µM | Ki (Chymotrypsinogen A [3]): 0.34 µM |
| CCOC(=O)[C@H](Cc1ccccc1)NC(=O)C(C)(C)C(CCc1ccccc1)NC(=O)c1ccc(C#N)cc1 (stereo not given in full) | 0.25 µM |  |  |  |  |
| CCOC(=O)[C@H](Cc1ccccc1)NC(=O)C(C)(C)C(NC(=O)c1ccc(C#N)cc1)C(C)C (stereo not given in full) | 2.2 µM | 60 µM | 90% |  |  |
| CCCCCC(NC(=O)c1ccc(C#N)cc1)C(C)(C)C(=O)N[C@@H](Cc1ccccc1)C(=O)OCC (stereo not given in full) |  |  | 3% |  |  |
| CCCCCCCC(NC(=O)c1ccc(C#N)cc1)C(C)(C)C(=O)N[C@@H](Cc1ccccc1)C(=O)OCC (stereo not given in full) |  |  | < 1% |  |  |
| CCCCCCC(NC(=O)OC(C)(C)C)C(C)(C)C(=O)N[C@@H](Cc1ccccc1)C(=O)OCC (stereo not given in full) | 1 µM | 6.3 µM |  |  |  |
| CCCCCCC(NC(=O)c1ccc(C#N)cc1)C(C)(C)C(=O)N[C@@H](Cc1ccccc1)C(=O)OCc1ccccc1 (stereo not given in full) | 230 µM |  |  |  |  |
| CCCCCCC(NC(=O)c1ccccc1)C(C)(C)C(=O)N[C@@H](Cc1ccccc1)C(=O)OCC (stereo not given in full) | 17 µM | 560 µM | < 1% |  |  |
| CCCCC(NC(=O)c1ccc(C#N)cc1)C(C)(C)C(=O)N[C@@H](Cc1ccccc1)C(=O)OCC (stereo not given in full) | 27 µM |  |  | 710 µM | IC50 (Chymase): 510 µM |
| CCCCCCC(NC(=O)c1ccc(C#N)cc1)C(C)(C)C(=O)N[C@@H](Cc1ccccc1)C(=O)OCC (stereo in doubt; 3-F) | 0.0016 µM |  |  | 0.0086 µM |  |
| CCCCCCC(NC(=O)c1ccc(C#N)cc1)C(C)(C)C(=O)N[C@@H](Cc1ccccc1)C(=O)OC (stereo not given in full) | 1.1 µM |  | 98% | 4.2 µM | Ki (Chymotrypsinogen A [3]): 12 µM; IC50 (Cathepsin G): 1.5 µM |
| CCCCCCC(NC(=O)c1ccc(C#N)cc1)C(C)(C)C(=O)N[C@@H](Cc1ccccc1)C(=O)OC(C)(C)C (stereo not given in full) | 73 µM |  |  |  |  |
| CCCCCCC(NC(=O)c1ccc(C#N)cc1)C(C)(C)C(=O)N[C@@H](Cc1ccccc1)C(=O)OCC (stereo in doubt; 3-R) | 0.0051 µM |  |  | 0.014 µM |  |
| CCOC(=O)[C@H](Cc1ccccc1)NC(=O)C(C)(C)C(CC(C)C)NC(=O)c1ccc(C#N)cc1 (stereo not given in full) |  |  | 41% |  |  |
| CCCCCCC(NC(=O)c1ccc(C#N)cc1F)C(C)(C)C(=O)N[C@@H](Cc1ccccc1)C(=O)OCC (stereo not given in full) |  |  | 6% |  |  |
| CCCCCCC(NC(=O)c1ccc(C#N)cc1)C(C)(C)C(=O)N[C@@H](Cc1ccccc1)C(=O)OCC (stereo in doubt; 3) | 0.0026 µM | 0.54 µM |  | 0.007 µM | Ki (Chymotrypsinogen A [3]): 0.0045 µM |
| CCOC(=O)[C@H](Cc1ccccc1)NC(=O)C(C)(C)C(CC)NC(=O)c1ccc(C#N)cc1 (stereo not given in full) | 3.4 µM |  | 91% |  |  |
| CCCCCCC(NC(=O)c1ccc(C#N)cc1)C(C)(C)C(=O)N[C@@H](Cc1ccccc1)C(=O)OC(C)C (stereo not given in full) | 0.086 µM | 6.7 µM | 98% | 0.2 µM | Ki (Chymotrypsinogen A [3]): 0.07 µM; IC50 (Chymase): 0.15 µM |
